According to ChEMBL document CHEMBL5724801, “EUbOPEN Chemogenomics Library - Multiplex” (2024):
Several values for one entry are separate records, joined by “and”; a condition that tells them apart may be missing. Equal entries are not always repeated. Non-standard residues stand in square brackets, D forms with d. Residues, ends and D or L forms follow the SMILES beside them.

Test system: U2OS
Test: Multiplex assay against U2OS
Assay type: toxicity, cell-based
Conditions: human
How it was run: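 Cells stained live at seeding with Hoechst33342, BioTracker Green Microtubule Cytoskeleton Dye, MitoTracker Red and Annexin V Alexa Fluor 680 were imaged on a CQ1 microscope at 37°C and 5% CO2 after compound addition. Their classification by CellPathfinder machine-learning gating ran from Hoechst high-intensity objects versus normal cells, to healthy, pyknosed or fragmented nuclei among normal cells, to mitotic or apoptotic among pyknosed cells. Tubulin, mitochondrial-mass and membrane-permeability phenotypes are per cents of healthy-nucleus cells.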

[1] = 12 h, 1 µM, compound concentration 1 uM
[2] = 12 h, 10 µM, compound concentration 10 uM
[3] = 24 h, 1 µM, compound concentration 1 uM
[4] = 24 h, 10 µM, compound concentration 10 uM
[5] = 48 h, 1 µM, compound concentration 1 uM
[6] = 48 h, 10 µM, compound concentration 10 uM

O=C(Nc1cc(C(F)(F)F)cc(C(F)(F)F)c1)c1cc(Cl)ccc1O [IMD-0354]
Population Apoptotic (%) [1]: 56.25% and 45.83%
Population Fragmented Nuclei (%) [1]: 0.73% and 2.45%
Population Healthy Nuclei (%) [1]: 91.46% and 82.82%
Population Hoechst High Intensity Objects (%) [1]: 0.24% and 0.61%
Population Membrane Permeable-Phenotype (%) [1]: 0.27% and 2.22%
Population Mitochondria Different-Phenotype (%) [1]: 0% and 7.41%
Population Mitotic Cells (%) [1]: 43.75% and 54.17%
Population Normal (%) [1]: 99.76% and 99.39%
Population Pyknosed Nuclei (%) [1]: 7.8% and 14.72%
Population Tubulin-Different-Phenotype (%) [1]: 0.27% and 0.74%
Total Cell Count [1]: 411 and 164
Population Apoptotic (%) [2]: 45.45% and 65%
Population Fragmented Nuclei (%) [2]: 2.48% and 9.2%
Population Healthy Nuclei (%) [2]: 87.61% and 79.31%
Population Hoechst High Intensity Objects (%) [2]: 0%
Population Membrane Permeable-Phenotype (%) [2]: 0% and 0.72%
Population Mitochondria Different-Phenotype (%) [2]: 0% and 2.9%
Population Mitotic Cells (%) [2]: 54.55% and 35%
Population Normal (%) [2]: 100%
Population Pyknosed Nuclei (%) [2]: 9.91% and 11.49%
Population Tubulin-Different-Phenotype (%) [2]: 0.26% and 0%
Total Cell Count [2]: 444 and 174
Population Apoptotic (%) [3]: 40.91% and 57.69%
Population Fragmented Nuclei (%) [3]: 1.32% and 3.81%
Population Healthy Nuclei (%) [3]: 90.38% and 83.81%
Population Hoechst High Intensity Objects (%) [3]: 0%
Population Membrane Permeable-Phenotype (%) [3]: 0.21% and 1.7%
Population Mitochondria Different-Phenotype (%) [3]: 0% and 8.52%
Population Mitotic Cells (%) [3]: 59.09% and 42.31%
Population Normal (%) [3]: 100%
Population Pyknosed Nuclei (%) [3]: 8.3% and 12.38%
Population Tubulin-Different-Phenotype (%) [3]: 0.42% and 0.57%
Total Cell Count [3]: 530 and 210
Population Apoptotic (%) [4]: 60.24% and 73.33%
Population Fragmented Nuclei (%) [4]: 1.8% and 8.77%
Population Healthy Nuclei (%) [4]: 79.5% and 73.68%
Population Hoechst High Intensity Objects (%) [4]: 0%
Population Membrane Permeable-Phenotype (%) [4]: 2.55% and 1.59%
Population Mitochondria Different-Phenotype (%) [4]: 0% and 0.79%
Population Mitotic Cells (%) [4]: 39.76% and 26.67%
Population Normal (%) [4]: 100%
Population Pyknosed Nuclei (%) [4]: 18.69% and 17.54%
Population Tubulin-Different-Phenotype (%) [4]: 3.4% and 0%
Total Cell Count [4]: 444 and 171
Population Apoptotic (%) [5]: 46.15% and 44.44%
Population Fragmented Nuclei (%) [5]: 2.37% and 2.99%
Population Healthy Nuclei (%) [5]: 91.15% and 83.53%
Population Hoechst High Intensity Objects (%) [5]: 0%
Population Membrane Permeable-Phenotype (%) [5]: 0.68% and 0.36%
Population Mitochondria Different-Phenotype (%) [5]: 0.14% and 3.58%
Population Mitotic Cells (%) [5]: 53.85% and 55.56%
Population Normal (%) [5]: 100%
Population Pyknosed Nuclei (%) [5]: 6.48% and 13.47%
Population Tubulin-Different-Phenotype (%) [5]: 1.23% and 0.36%
Total Cell Count [5]: 802 and 334
Population Apoptotic (%) [6]: 62.57% and 80.82%
Population Healthy Nuclei (%) [6]: 51.4% and 35.44%
Population Hoechst High Intensity Objects (%) [6]: 0% and 0.63%
Population Membrane Permeable-Phenotype (%) [6]: 13.86% and 7.14%
Population Mitochondria Different-Phenotype (%) [6]: 1.49% and 1.79%
Population Mitotic Cells (%) [6]: 37.43% and 19.18%
Population Normal (%) [6]: 100% and 99.37%
Population Pyknosed Nuclei (%) [6]: 45.55% and 46.2%
Population Tubulin-Different-Phenotype (%) [6]: 11.39% and 8.93%
Total Cell Count [6]: 393 and 159

CC(C)C[C@@H]1NC(=O)[C@@H](C(C)C)NC(=O)[C@@H]2CCCN2C(=O)[C@@H](CC(=O)O)NC(=O)[C@@H](Cc2c[nH]c3ccccc23)NC1=O [BQ-123] (cyclo(L[dW][dD]P[dV]))
Population Apoptotic (%) [1]: 77% and 83%
Population Fragmented Nuclei (%) [1]: 20% and 19%
Population Healthy Nuclei (%) [1]: 69% and 75%
Population Hoechst High Intensity Objects (%) [1]: 0% and 2%
Population Membrane Permeable-Phenotype (%) [1]: 1% and 2%
Population Mitochondria Different-Phenotype (%) [1]: 1% and 0%
Population Mitotic Cells (%) [1]: 22% and 16%
Population Normal (%) [1]: 99% and 97%
Population Pyknosed Nuclei (%) [1]: 9% and 5%
Population Tubulin-Different-Phenotype (%) [1]: 0% and 8%
Total Cell Count [1]: 228 and 118
Population Apoptotic (%) [2]: 78% and 75%
Population Fragmented Nuclei (%) [2]: 29% and 25%
Population Healthy Nuclei (%) [2]: 65% and 70%
Population Hoechst High Intensity Objects (%) [2]: 2%
Population Membrane Permeable-Phenotype (%) [2]: 8% and 7%
Population Mitochondria Different-Phenotype (%) [2]: 1% and 4%
Population Mitotic Cells (%) [2]: 21% and 25%
Population Normal (%) [2]: 97%
Population Pyknosed Nuclei (%) [2]: 4%
Population Tubulin-Different-Phenotype (%) [2]: 3% and 2%
Total Cell Count [2]: 294 and 99
Population Apoptotic (%) [3]: 69% and 85%
Population Fragmented Nuclei (%) [3]: 16% and 11%
Population Healthy Nuclei (%) [3]: 75% and 77%
Population Hoechst High Intensity Objects (%) [3]: 0%
Population Membrane Permeable-Phenotype (%) [3]: 2% and 6%
Population Mitochondria Different-Phenotype (%) [3]: 1% and 0%
Population Mitotic Cells (%) [3]: 30% and 14%
Population Normal (%) [3]: 99%
Population Pyknosed Nuclei (%) [3]: 8% and 10%
Population Tubulin-Different-Phenotype (%) [3]: 1% and 3%
Total Cell Count [3]: 279 and 137
Population Apoptotic (%) [4]: 92% and 100%
Population Fragmented Nuclei (%) [4]: 24%
Population Healthy Nuclei (%) [4]: 67% and 74%
Population Hoechst High Intensity Objects (%) [4]: 2% and 0%
Population Membrane Permeable-Phenotype (%) [4]: 8% and 6%
Population Mitochondria Different-Phenotype (%) [4]: 2% and 8%
Population Mitotic Cells (%) [4]: 8% and 0%
Population Normal (%) [4]: 97% and 99%
Population Pyknosed Nuclei (%) [4]: 7% and 1%
Population Tubulin-Different-Phenotype (%) [4]: 4%
Total Cell Count [4]: 338 and 113
Population Apoptotic (%) [5]: 77% and 100%
Population Fragmented Nuclei (%) [5]: 14% and 18%
Population Healthy Nuclei (%) [5]: 79% and 70%
Population Hoechst High Intensity Objects (%) [5]: 1%
Population Membrane Permeable-Phenotype (%) [5]: 3%
Population Mitochondria Different-Phenotype (%) [5]: 1% and 3%
Population Mitotic Cells (%) [5]: 22% and 0%
Population Normal (%) [5]: 98%
Population Pyknosed Nuclei (%) [5]: 5% and 10%
Population Tubulin-Different-Phenotype (%) [5]: 3% and 2%
Total Cell Count [5]: 407 and 226
Population Apoptotic (%) [6]: 94% and 81%
Population Fragmented Nuclei (%) [6]: 19% and 20%
Population Healthy Nuclei (%) [6]: 70% and 66%
Population Hoechst High Intensity Objects (%) [6]: 1%
Population Membrane Permeable-Phenotype (%) [6]: 5%
Population Mitochondria Different-Phenotype (%) [6]: 2% and 6%
Population Normal (%) [6]: 98%
Population Pyknosed Nuclei (%) [6]: 9% and 12%
Population Tubulin-Different-Phenotype (%) [6]: 3% and 2%
